Here are results for three compounds from ChEMBL document CHEMBL5653631, “A Potent and Selective ULK1 Inhibitor Suppresses Autophagy and Sensitizes Cancer Cells to Nutrient Stress” (iScience, 2018).

Each structure is given as a SMILES string.

Assay [1] has as its target RAC-gamma serine/threonine-protein kinase (Homo sapiens) (UniProt Q9Y243). Description: Inhibition of human recombinant AKT3 at 40 nM in presence of ATP by radiometric assay relative to control. A digest of the protocol: (§1)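 Panel of 327 recombinant human kinases in radiometric activity assays, each screened in duplicate at a single inhibitor concentration; percent activity remaining relative to vehicle control, percent inhibition taken as 100 minus activity remaining.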

Assay [2] concerns the target Macrophage colony-stimulating factor 1 receptor (Homo sapiens) (UniProt P07333). Description: Inhibition of human recombinant FMS at 40 nM related to control ULK1.
Assay [3] has as its target Proto-oncogene tyrosine-protein kinase receptor Ret (Homo sapiens) (UniProt P07949). Description: Inhibition of human recombinant RET at 40 nM related to control ULK1.
Assay [4] has as its target Rho-associated protein kinase 2 (Homo sapiens) (UniProt O75116). Briefly: Inhibition of human recombinant ROCK2 at 40 nM related to control ULK1.
Assay [5] deals with T1, Tyrosine-protein kinase ZAP-70 (Homo sapiens) (UniProt P43403).
T1 sequence (whole entry): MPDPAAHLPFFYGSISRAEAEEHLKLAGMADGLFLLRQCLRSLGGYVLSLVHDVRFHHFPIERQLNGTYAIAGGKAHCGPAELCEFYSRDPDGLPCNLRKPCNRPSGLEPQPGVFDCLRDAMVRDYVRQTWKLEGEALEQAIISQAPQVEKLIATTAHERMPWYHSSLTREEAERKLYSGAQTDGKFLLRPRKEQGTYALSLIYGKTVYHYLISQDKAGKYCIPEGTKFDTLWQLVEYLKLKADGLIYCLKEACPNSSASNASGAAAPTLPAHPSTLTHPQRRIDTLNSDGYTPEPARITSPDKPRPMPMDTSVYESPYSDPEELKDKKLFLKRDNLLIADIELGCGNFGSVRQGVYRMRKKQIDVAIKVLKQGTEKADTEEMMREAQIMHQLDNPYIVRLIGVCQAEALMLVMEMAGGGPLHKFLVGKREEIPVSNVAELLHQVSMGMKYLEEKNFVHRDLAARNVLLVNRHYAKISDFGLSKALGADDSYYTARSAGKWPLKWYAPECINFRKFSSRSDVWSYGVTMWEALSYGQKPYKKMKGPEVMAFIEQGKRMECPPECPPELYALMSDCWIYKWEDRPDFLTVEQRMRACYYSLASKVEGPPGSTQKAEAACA
Description: Inhibition of human recombinant ZAP70 at 40 nM related to control ULK1.

Assay [6] addresses 5'-AMP-activated protein kinase catalytic subunit alpha-1 (Homo sapiens) (UniProt Q13131). Briefly: Inhibition of human recombinant AMPKa1 at 500 nM related to control ULK1. In outline:
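Panel of 327 recombinant human kinases, each assayed in vitro by radiometric activity assay in duplicate at a single inhibitor concentration per compound, chosen with reference to its ULK1 inhibition. Activity remaining was expressed as percent of vehicle control, and percent inhibition was calculated as 100 minus percent activity remaining.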

The target in assay [7] is High affinity nerve growth factor receptor (Homo sapiens) (UniProt P04629). Briefly: Inhibition of human recombinant TRKA at 500 nM in presence of ATP by radiometric assay relative to control.
Assay [8] deals with Calcium/calmodulin-dependent protein kinase type 1G (Homo sapiens) (UniProt Q96NX5). Briefly: Inhibition of human recombinant CaMK1g at 500 nM related to control ULK1.
Sequence of Calcium/calmodulin-dependent protein kinase type 1G (Homo sapiens) (Q96NX5 whole entry): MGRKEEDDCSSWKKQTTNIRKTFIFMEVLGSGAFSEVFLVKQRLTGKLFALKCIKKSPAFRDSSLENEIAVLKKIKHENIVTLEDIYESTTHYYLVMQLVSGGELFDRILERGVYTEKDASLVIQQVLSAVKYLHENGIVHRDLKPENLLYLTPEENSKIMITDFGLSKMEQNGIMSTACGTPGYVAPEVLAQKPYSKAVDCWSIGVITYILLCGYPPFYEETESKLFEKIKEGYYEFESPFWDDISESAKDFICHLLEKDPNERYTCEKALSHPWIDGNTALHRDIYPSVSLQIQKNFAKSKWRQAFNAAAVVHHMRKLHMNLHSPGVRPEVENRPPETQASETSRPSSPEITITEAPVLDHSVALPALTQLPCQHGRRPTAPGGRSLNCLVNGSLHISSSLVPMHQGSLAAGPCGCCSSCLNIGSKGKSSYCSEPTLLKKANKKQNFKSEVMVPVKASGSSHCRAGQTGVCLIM
The target in assay [9] is RAC-gamma serine/threonine-protein kinase (Homo sapiens) (UniProt Q9Y243). Briefly: Inhibition of human recombinant AKT3 at 500 nM in presence of ATP by radiometric assay relative to control. A digest of the protocol:
as §1

In assay [10] the target is T2, Ephrin type-B receptor 1 (Homo sapiens) (UniProt P54762).
T2 sequence (whole entry): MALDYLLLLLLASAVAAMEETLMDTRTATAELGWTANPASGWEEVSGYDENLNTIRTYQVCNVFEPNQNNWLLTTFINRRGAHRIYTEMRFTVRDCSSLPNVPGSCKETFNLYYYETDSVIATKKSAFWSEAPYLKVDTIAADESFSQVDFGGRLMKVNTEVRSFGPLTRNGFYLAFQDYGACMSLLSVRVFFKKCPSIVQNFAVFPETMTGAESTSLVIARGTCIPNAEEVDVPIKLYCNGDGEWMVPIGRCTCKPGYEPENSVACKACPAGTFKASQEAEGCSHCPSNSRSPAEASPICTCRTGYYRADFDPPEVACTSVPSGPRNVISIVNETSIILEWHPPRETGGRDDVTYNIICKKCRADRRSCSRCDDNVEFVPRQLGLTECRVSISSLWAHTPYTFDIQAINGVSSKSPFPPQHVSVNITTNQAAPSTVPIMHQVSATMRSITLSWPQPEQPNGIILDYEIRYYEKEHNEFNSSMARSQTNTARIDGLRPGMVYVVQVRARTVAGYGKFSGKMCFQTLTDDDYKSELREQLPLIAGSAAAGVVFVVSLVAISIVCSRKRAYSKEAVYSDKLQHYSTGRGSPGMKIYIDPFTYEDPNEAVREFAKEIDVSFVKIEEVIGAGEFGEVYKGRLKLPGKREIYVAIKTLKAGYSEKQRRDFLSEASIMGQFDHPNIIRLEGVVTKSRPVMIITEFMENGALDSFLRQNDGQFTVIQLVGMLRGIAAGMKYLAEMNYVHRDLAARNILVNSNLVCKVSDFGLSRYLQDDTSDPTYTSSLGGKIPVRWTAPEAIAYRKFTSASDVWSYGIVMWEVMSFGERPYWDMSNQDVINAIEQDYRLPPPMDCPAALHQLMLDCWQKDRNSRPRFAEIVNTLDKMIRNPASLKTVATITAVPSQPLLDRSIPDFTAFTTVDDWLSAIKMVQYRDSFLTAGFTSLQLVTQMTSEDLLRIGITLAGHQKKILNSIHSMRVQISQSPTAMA
Briefly: Inhibition of human recombinant EphB1 at 15 nM in presence of ATP by radiometric assay relative to control.

The target of assay [11] is T3, Serine/threonine-protein kinase Sgk2 (Homo sapiens) (UniProt Q9HBY8).
T3 sequence (whole entry): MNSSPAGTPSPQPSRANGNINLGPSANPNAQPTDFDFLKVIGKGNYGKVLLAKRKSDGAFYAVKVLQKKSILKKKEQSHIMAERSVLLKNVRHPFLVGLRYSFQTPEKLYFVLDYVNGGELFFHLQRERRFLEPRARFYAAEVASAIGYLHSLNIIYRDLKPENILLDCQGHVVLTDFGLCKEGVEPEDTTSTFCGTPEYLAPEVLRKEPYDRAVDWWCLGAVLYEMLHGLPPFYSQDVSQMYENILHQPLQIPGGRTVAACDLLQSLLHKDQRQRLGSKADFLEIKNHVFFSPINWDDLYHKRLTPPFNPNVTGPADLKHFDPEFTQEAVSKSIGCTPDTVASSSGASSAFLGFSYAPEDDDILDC
Description: Inhibition of human recombinant SGK2 at 15 nM in presence of ATP by radiometric assay relative to control.

Assay [12] has as its target Receptor tyrosine-protein kinase erbB-4 (Homo sapiens) (UniProt Q15303). Description: Inhibition of human recombinant ErbB4 at 15 nM related to control ULK1.
Assay [13] concerns the target Protein kinase C eta type (Homo sapiens) (UniProt P24723). Briefly: Inhibition of human recombinant PKCH at 15 nM related to control ULK1.

Sequence of RAC-gamma serine/threonine-protein kinase (Homo sapiens) (Q9Y243 whole entry): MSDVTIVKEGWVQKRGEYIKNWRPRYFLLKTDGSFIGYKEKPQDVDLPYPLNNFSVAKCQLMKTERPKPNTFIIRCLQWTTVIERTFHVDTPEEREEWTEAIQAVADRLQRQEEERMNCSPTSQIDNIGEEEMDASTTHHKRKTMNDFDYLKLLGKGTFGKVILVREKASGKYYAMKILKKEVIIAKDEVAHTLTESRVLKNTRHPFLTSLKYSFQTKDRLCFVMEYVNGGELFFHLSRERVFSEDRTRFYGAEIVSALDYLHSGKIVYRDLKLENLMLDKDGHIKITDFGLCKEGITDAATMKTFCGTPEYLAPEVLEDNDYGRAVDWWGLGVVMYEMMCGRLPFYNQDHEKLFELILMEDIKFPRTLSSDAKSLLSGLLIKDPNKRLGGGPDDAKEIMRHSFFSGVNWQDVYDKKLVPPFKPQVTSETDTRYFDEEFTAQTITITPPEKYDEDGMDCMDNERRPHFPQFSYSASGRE
Sequence of Receptor tyrosine-protein kinase erbB-4 (Homo sapiens) (Q15303 whole entry): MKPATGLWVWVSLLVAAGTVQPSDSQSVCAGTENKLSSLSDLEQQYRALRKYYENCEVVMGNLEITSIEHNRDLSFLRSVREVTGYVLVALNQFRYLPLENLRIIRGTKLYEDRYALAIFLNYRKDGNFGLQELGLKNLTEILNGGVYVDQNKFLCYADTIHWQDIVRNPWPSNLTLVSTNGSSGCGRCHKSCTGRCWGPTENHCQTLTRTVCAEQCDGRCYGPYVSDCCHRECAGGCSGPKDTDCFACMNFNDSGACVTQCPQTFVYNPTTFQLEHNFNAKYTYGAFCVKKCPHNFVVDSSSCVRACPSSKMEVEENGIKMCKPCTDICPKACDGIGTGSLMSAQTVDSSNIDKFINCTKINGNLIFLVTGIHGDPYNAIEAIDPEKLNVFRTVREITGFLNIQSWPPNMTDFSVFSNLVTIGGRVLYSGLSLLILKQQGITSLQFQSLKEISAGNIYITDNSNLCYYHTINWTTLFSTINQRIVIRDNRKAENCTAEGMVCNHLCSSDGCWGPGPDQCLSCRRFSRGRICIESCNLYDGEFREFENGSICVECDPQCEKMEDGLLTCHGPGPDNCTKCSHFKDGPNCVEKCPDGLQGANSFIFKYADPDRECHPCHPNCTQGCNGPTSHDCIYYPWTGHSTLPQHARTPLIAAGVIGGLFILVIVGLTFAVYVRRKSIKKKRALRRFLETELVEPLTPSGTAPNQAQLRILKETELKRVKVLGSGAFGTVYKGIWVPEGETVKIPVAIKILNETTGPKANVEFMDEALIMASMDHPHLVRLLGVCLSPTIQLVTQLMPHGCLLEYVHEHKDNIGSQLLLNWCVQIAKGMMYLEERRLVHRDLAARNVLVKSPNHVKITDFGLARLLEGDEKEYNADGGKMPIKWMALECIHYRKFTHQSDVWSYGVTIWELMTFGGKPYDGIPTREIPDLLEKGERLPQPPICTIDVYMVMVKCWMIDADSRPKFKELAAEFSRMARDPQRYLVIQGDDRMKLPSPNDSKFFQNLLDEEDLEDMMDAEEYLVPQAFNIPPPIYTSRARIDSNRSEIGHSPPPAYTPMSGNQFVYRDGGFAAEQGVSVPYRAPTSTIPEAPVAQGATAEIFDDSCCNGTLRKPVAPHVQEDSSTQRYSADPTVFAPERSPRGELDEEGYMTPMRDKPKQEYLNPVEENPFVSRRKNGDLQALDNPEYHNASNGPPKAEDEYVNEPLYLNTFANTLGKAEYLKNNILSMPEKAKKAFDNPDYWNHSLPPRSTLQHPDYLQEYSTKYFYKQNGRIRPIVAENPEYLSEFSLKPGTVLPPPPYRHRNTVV
Sequence of Rho-associated protein kinase 2 (Homo sapiens) (O75116 whole entry, looked up): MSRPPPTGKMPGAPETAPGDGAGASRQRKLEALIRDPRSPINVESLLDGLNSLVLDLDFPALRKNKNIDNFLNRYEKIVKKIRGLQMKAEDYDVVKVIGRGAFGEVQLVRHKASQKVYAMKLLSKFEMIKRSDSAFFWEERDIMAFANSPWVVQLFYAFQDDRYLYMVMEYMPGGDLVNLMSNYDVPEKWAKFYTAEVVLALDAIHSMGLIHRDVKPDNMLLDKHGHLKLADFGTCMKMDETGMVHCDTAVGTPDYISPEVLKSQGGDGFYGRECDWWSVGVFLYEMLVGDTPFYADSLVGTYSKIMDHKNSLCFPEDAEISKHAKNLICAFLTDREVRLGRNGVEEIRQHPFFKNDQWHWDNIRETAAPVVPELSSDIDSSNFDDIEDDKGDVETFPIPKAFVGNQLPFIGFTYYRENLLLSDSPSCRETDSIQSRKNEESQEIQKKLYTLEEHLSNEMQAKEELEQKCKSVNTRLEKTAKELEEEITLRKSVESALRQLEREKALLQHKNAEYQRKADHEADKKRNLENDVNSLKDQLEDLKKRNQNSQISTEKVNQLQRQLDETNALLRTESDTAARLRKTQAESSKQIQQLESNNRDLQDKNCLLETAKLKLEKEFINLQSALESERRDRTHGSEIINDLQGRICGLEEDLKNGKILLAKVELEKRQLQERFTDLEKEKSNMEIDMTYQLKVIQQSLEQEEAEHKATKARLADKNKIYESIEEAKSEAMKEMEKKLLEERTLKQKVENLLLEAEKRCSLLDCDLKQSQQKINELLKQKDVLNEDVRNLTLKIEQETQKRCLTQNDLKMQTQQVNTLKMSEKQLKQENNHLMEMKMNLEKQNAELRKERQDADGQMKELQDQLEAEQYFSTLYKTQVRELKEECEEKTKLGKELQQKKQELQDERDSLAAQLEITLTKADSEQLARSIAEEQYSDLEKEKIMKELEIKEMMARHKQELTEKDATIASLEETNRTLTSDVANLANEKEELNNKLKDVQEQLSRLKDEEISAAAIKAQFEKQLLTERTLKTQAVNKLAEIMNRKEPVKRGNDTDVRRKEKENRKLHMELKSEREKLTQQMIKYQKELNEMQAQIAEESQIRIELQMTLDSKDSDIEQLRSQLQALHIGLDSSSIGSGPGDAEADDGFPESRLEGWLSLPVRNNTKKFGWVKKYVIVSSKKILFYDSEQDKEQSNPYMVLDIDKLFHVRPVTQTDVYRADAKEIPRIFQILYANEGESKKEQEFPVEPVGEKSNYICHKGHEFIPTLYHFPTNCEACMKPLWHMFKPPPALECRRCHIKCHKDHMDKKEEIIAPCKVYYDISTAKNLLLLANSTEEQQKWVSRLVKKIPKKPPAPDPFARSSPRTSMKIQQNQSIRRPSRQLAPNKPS
Sequence of Macrophage colony-stimulating factor 1 receptor (Homo sapiens) (P07333 whole entry): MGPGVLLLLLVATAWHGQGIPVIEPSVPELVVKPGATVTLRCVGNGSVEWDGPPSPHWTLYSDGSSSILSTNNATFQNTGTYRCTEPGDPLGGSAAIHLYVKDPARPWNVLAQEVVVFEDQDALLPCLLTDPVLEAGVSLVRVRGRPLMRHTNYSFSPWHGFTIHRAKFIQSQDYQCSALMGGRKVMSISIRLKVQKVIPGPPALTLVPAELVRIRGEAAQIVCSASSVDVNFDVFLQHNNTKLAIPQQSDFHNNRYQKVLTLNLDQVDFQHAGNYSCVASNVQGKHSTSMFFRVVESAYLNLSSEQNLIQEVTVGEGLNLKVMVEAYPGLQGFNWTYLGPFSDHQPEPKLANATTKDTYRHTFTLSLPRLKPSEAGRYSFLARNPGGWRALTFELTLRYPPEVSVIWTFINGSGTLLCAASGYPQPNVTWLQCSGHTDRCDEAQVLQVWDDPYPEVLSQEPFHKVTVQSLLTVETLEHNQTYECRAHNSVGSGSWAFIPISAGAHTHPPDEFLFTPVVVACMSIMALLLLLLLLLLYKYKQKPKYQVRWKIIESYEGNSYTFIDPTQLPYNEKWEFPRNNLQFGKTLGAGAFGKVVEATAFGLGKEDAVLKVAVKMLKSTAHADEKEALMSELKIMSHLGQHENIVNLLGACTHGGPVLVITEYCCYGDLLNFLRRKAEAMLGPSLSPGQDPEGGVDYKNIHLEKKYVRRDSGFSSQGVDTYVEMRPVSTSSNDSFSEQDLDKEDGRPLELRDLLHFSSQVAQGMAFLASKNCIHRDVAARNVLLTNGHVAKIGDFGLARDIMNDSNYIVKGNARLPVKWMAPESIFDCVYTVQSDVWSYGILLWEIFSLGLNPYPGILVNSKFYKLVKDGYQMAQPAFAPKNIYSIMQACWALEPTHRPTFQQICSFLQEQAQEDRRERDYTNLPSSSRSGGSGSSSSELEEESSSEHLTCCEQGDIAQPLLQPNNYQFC

Take `O=C(N[C@@H](C1CC1)C(F)(F)F)c1cc(-c2cnn3cc(-c4ccc(F)cc4)cnc23)cs1`: in assay [1], the inhibition turned out to be 2%. Moreover, the fold change (FC) in assay [2] was 0.01; in assay [3], 0; in assay [4], 0.03; in assay [5], 0.
Regarding `CNC(=O)c1ccccc1Oc1nc(Nc2cc(OC)c(OC)c(OC)c2)ncc1Br`, the figures for the fold change (FC) in [6] and in assay [8] were 0.69 and 0.08, respectively. In addition, the values for the inhibition in assay [7] and in assay [9] were 52% and 5%, respectively.
Regarding `CC(C)[C@H](NC(=O)c1cc(-c2cnn3cc(-c4ccc(OCCN5CCCCC5)cc4)cnc23)cs1)C(F)(F)F`, the inhibition in assay [10] was 12%; in [11] it was 0%. The fold change (FC) in [12] and in [13] was 0 throughout.
